Common to all, as to format: subcellular, Brain
The target in one test is D(2) dopamine receptor (Rattus norvegicus, UniProt P61169). In words: The compound has been evaluated for its binding affinity towards Dopamine receptor D2 by displacing the radioligand [3H]YM-09151-2 (0.5 nM) in rat striatal synaptosomes. A digest of the protocol: (§1)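 Rat striatal synaptosomes were incubated with a ³H-labelled radioligand. Nonspecific binding was defined with excess unlabelled ligand and subtracted: SCH23390 for D1, sulpiride for D2 and GBR12909 for the dopamine transporter. Ki was calculated from IC50 as IC50/(1+[L]/KD), where [L] is the radioligand concentration and KD its dissociation constant.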
Sequence of D(2) dopamine receptor (P61169 whole entry): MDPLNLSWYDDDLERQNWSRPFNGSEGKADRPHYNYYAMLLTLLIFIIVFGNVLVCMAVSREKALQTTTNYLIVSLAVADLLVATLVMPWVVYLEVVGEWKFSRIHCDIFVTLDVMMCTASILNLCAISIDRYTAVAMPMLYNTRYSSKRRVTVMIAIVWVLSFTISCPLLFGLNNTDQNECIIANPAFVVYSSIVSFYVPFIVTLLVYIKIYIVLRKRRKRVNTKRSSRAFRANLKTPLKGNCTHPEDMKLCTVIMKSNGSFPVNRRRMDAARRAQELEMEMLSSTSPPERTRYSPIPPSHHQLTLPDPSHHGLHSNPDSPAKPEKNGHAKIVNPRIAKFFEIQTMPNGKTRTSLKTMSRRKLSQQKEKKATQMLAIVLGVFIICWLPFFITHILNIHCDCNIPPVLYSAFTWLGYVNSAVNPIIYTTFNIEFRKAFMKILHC

In the next test the target is D(1A) dopamine receptor (Rattus norvegicus, UniProt P18901). In words: The compound has been evaluated for its binding affinity towards Dopamine receptor D1 by displacing the radioligand [3H]SCH-23390 (1.5 nM) in rat striatal synaptosomes. A digest of the protocol:
as §1

Test [1] concerns the target Sodium-dependent dopamine transporter (Rattus norvegicus, UniProt P23977). In words: The compound has been evaluated for its binding affinity towards Dopamine transporter by displacing the radioligand [3H]GBR-12935 (1.0 nM) in rat striatal synaptosomes. A digest of the protocol: as §1

Molecules are shown by their SMILES. pKi: −log10 of the molar value.

The pKi is −log10 of the Ki, conventionally taken in molar units. High values mean a low Ki, low ones a high Ki.

Sequence of D(1A) dopamine receptor (P18901 whole entry): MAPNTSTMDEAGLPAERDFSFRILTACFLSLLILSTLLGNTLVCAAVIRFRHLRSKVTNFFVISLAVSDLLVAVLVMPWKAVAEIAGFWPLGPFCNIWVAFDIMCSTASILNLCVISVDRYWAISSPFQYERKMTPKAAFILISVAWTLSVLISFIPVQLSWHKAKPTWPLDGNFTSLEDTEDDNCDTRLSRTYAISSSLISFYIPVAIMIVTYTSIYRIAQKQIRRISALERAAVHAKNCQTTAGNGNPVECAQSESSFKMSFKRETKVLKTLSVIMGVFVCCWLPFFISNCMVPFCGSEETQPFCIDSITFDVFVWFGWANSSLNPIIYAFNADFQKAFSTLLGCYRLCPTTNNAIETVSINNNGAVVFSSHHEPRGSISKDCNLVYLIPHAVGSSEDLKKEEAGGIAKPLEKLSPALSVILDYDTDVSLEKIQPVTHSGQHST
Sequence of Sodium-dependent dopamine transporter (P23977 whole entry): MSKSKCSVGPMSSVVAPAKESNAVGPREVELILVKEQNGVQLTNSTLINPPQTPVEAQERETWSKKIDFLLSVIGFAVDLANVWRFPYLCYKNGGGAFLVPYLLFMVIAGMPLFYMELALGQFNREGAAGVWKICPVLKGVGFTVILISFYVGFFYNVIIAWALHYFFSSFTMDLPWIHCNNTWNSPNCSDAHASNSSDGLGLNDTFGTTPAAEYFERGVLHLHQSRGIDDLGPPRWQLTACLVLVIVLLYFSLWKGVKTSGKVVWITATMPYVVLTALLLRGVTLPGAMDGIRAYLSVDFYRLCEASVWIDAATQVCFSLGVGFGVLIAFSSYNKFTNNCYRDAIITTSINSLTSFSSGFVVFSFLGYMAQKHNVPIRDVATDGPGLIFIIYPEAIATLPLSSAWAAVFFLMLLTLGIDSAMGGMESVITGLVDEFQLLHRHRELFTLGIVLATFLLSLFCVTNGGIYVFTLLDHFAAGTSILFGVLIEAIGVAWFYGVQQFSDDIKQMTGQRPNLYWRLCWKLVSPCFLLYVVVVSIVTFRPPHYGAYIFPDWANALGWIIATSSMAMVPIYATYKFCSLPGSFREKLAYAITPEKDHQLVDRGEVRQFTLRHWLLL

Turning to `Oc1cc2c(cc1O)C(Cc1ccccc1)NCC2` (centres undefined), the negative-log Ki (pKi) is 6.19 at D(2) dopamine receptor, 5.03 on D(1A) dopamine receptor and 4.24 in test [1].
Regarding `Oc1ccc(CC2NCCc3ccccc32)cc1O` (centres undefined), the pKi at D(2) dopamine receptor is 5.06; on D(1A) dopamine receptor, 3.76; in test [1] it was 4.67.
With `c1ccc(CC2NCCc3ccccc32)cc1` (centres undefined), the pKi is 5.45 on D(2) dopamine receptor, 3.60 on D(1A) dopamine receptor and 4.44 in test [1].

For the origin of these results see ChEMBL document CHEMBL1133134, “Inhibition of dopamine receptors by endogenous amines: binding to striatal receptors and pharmacological effects on locomotor activity” (Bioorg Med Chem Lett, 2000).
